Assay results published in ChEMBL document CHEMBL4477213, “Discovery and Optimization of Quinazolinone-pyrrolopyrrolones as Potent and Orally Bioavailable Pan-Pim Kinase Inhibitors” (J Med Chem, 2016).
≈ marks a conversion by molar mass, not a printed value.

Experiments:
[1] = Volume of distribution at steady state in rat at 2 mg/kg, iv or 5 mg/kg, po; type: ADME, organism-based; settings: in vivo, read-out: Vdss
[2] = Aqueous solubility of the compound in PBS at pH 7.4 after 1 hr by LC/MS analysis; type: physicochemical
Method in brief: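 The compound was dried down from DMSO and taken up in 1x PBS (pH 7.4) or FaSIF (pH 6.8). Samples were shaken 1 h, equilibrated at RT for 72 h, then centrifuged.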

[3] = Oral bioavailability in dog; type: ADME, organism-based, Canis lupus familiaris; settings: in vivo
Bos taurus = species: Bos taurus; test: Inhibition of bovine I1-receptor assessed as remaining enzyme activity at 10 uM relative to untreated control
[4] = target: Dual specificity protein kinase CLK4 (Homo sapiens) (UniProt Q9HAZ1); test: Inhibition of human CLK4 (135 to 481 residues) expressed in bacterial system assessed as remaining enzyme activity at 1 uM by KINOMEScan assay relative to control
[5] = target: T1, Mitogen-activated protein kinase 12 (Homo sapiens) (UniProt P53778); test: Inhibition of full length human p38-gamma expressed in bacterial system assessed as remaining enzyme activity at 1 uM by KINOMEScan assay relative to control
T1 sequence (whole entry): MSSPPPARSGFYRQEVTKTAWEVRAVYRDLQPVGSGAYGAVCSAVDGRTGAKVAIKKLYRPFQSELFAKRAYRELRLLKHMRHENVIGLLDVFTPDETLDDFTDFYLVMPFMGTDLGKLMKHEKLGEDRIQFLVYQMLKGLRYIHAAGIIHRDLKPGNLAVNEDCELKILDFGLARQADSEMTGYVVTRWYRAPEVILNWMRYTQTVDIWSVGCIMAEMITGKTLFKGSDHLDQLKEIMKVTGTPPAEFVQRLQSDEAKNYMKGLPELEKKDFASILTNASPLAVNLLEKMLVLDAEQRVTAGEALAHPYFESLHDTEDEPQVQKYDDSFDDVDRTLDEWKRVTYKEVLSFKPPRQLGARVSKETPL

[6] = target: Casein kinase II subunit alpha (Homo sapiens) (UniProt P68400); test: Inhibition of full length human CSNK2A1 expressed in mammalian system assessed as remaining enzyme activity at 1 uM by KINOMEScan assay relative to control
[7] = target: Dual specificity tyrosine-phosphorylation-regulated kinase 1A (Homo sapiens) (UniProt Q13627); test: Inhibition of human DYRK1A (129 to 509 residues) expressed in mammalian system assessed as remaining enzyme activity at 1 uM by KINOMEScan assay relative to control
KMS-12-BM = test: Antitumor activity against human KMS-12-BM cells xenografted in SCID-bg mouse assessed as tumor growth inhibition at 10 mg/kg, po qd measured twice per week; type: functional; settings: read-out: TGI
Mus musculus [8] = test: In vivo inhibition of pan Pim in SCID-bg mouse xenografted with human KMS-12-BM cells assessed as phosphorylation of BAD peptide at Serine 112 residue at 25 mg/kg, po qd measured at 1 hr post dose relative to control; type: functional; parameters: scale not given: the % may be the effect or the level left
Mus musculus [9] = test: In vivo inhibition of pan Pim in SCID-bg mouse xenografted with human KMS-12-BM cells assessed as phosphorylation of BAD peptide at Serine 112 residue at 50 mg/kg, po qd measured at 1 hr post dose relative to control; type: functional; parameters: scale not given: the % may be the effect or the level left
Mus musculus [10] = test: In vivo inhibition of pan Pim in SCID-bg mouse xenografted with human KMS-12-BM cells assessed as phosphorylation of BAD peptide at Serine 112 residue at 10 mg/kg, po qd measured at 4 hrs post dose relative to control; type: functional; parameters: scale not given: the % may be the effect or the level left
Mus musculus [11] = test: In vivo inhibition of pan Pim in SCID-bg mouse xenografted with human KMS-12-BM cells assessed as phosphorylation of BAD peptide at Serine 112 residue at 100 mg/kg, po qd measured at 4 hrs post dose relative to control; type: functional; parameters: scale not given: the % may be the effect or the level left
Mus musculus [12] = test: In vivo inhibition of pan Pim in SCID-bg mouse xenografted with human KMS-12-BM cells assessed as phosphorylation of BAD peptide at Serine 112 residue at 25 mg/kg, po qd measured at 8 hrs post dose relative to control; type: functional; parameters: scale not given: the % may be the effect or the level left
Mus musculus [13] = test: In vivo inhibition of pan Pim in SCID-bg mouse xenografted with human KMS-12-BM cells assessed as phosphorylation of BAD peptide at Serine 112 residue at 50 mg/kg, po qd measured at 8 hrs post dose relative to control; type: functional; parameters: scale not given: the % may be the effect or the level left
Mus musculus [14] = test: In vivo inhibition of pan Pim in SCID-bg mouse xenografted with human KMS-12-BM cells assessed as phosphorylation of BAD peptide at Serine 112 residue at 10 mg/kg, po qd measured at 12 hrs post dose relative to control; type: functional; parameters: scale not given: the % may be the effect or the level left
Mus musculus [15] = test: In vivo inhibition of pan Pim in SCID-bg mouse xenografted with human KMS-12-BM cells assessed as phosphorylation of BAD peptide at Serine 112 residue at 25 mg/kg, po qd measured at 12 hrs post dose relative to control; type: functional; parameters: scale not given: the % may be the effect or the level left
Mus musculus [16] = test: In vivo inhibition of pan Pim in SCID-bg mouse xenografted with human KMS-12-BM cells assessed as phosphorylation of BAD peptide at Serine 112 residue at 50 mg/kg, po qd measured at 12 hrs post dose relative to control; type: functional; parameters: scale not given: the % may be the effect or the level left
Mus musculus [17] = test: In vivo inhibition of pan Pim in SCID-bg mouse xenografted with human KMS-12-BM cells assessed as phosphorylation of BAD peptide at Serine 112 residue at 25 mg/kg, po qd measured at 24 hrs post dose relative to control; type: functional; parameters: scale not given: the % may be the effect or the level left
Mus musculus [18] = test: In vivo inhibition of pan Pim in SCID-bg mouse xenografted with human KMS-12-BM cells assessed as plasma concentration required for reduction of BAD peptide phosphorylation at Serine 112 residue at 10 to 100 mg/kg, po qd measured after 1 to 24 hrs post dose; type: functional, organism-based
[19] = Fraction unbound in mouse plasma; type: ADME, cell-free
[20] = Aqueous solubility of the compound in FaSIF at pH 6.8 after 1 hr by LC/MS analysis

Sequence of Casein kinase II subunit alpha (Homo sapiens) (P68400 whole entry, looked up, the tested form may be a part): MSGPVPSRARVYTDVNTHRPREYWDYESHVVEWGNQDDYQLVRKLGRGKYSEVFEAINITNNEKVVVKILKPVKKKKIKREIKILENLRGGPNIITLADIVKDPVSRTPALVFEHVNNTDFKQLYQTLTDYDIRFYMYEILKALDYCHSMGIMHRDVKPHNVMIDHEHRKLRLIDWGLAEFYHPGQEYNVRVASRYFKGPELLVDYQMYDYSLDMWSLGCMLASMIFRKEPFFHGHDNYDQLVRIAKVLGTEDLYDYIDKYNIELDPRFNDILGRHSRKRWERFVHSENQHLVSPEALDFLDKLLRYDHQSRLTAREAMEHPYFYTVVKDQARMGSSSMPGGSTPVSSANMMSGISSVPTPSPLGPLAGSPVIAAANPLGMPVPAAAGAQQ
Sequence of Dual specificity protein kinase CLK4 (Homo sapiens) (Q9HAZ1 whole entry, looked up, the tested form may be a part): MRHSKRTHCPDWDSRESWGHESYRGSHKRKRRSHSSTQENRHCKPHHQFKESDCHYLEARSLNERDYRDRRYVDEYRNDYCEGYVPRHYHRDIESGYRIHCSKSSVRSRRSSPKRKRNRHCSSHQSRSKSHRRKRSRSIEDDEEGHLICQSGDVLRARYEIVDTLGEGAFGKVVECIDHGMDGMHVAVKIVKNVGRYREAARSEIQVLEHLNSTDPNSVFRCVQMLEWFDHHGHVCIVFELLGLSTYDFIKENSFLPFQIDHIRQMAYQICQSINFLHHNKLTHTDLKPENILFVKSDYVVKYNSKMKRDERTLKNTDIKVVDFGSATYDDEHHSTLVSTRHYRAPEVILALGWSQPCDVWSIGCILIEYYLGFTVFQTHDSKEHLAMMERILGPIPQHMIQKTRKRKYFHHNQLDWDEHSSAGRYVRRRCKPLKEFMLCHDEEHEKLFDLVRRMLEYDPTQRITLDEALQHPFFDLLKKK

- Vd [1]: 1.5 L/kg
- solubility at 1 h [2]: 60 µM (≈ 21.9 µg/mL)
- bioavailability [3]: 44%
- Activity (Bos taurus): < 10%
- Activity [4]: 0.2%
- Activity [5]: 0.9%
- Activity [6]: 3.5%
- Activity [7]: 6%
- EC50 (Mus musculus [18]): 254 nM
- Cp(f) [19]: 21.4 nM
- solubility at 1 h [20]: 104 µM (≈ 38 µg/mL)
SMILES: C[C@H]1NC(=O)c2cc(-c3cccc4c(=O)n(C)c(NC(C)(C)C)nc34)[nH]c21
- inhibition in vivo at 10 mg/kg (KMS-12-BM): 30%
- Activity (Mus musculus [8]): 60%
- Activity (Mus musculus [9]): 61%
- Activity (Mus musculus [10]): 50%
- Activity (Mus musculus [11]): 63%
- Activity (Mus musculus [12]): 60%
- Activity (Mus musculus [13]): 85%
- Activity (Mus musculus [14]): 34%
- Activity (Mus musculus [15]): 37%
- Activity (Mus musculus [16]): 65%
- Activity (Mus musculus [17]): 0%
